Measured values taken from ChEMBL document CHEMBL1138602, “Discovery of sodium 6-[(5-chloro-2-{[(4-chloro-2-fluorophenyl)methyl]oxy}phenyl)methyl]-2-pyridinecarboxylate (GSK269984A) an EP(1) receptor antagonist for the treatment of inflammatory pain” (Bioorg Med Chem Lett, 2009).

Assays:
[1] = Volume of distribution at steady state in cynomolgus monkey at 1 mg/kg administered by intravenous infusion for 1 hr; assay type: ADME, organism-based, Macaca fascicularis; design: dose 1 mg/kg, route intravenous; conditions: in vivo, read-out: Vdss
Hepatocyte [2] = assay: Intrinsic clearance in rat hepatocytes measured per gram of live; assay type: ADME, cell-based, Liver
Procedure, shortened: (§1)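 Intrinsic clearance in hepatocytes expressed as mL/min/g liver. Cell densities were 0.15–0.2 × 10^6 cells/mL or 0.54–0.7 × 10^6 cells/mL.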

[3] = biological target: Prostaglandin F2-alpha receptor (Homo sapiens, UniProt P43088); assay: Inhibition of FP receptor
[4] = Ratio of drug level in brain to blood in complete Freund's adjuvant induced rat inflammatory pain model at 10 mg/kg, po bid for 5 days measured after 1 hr on day 5
[5] = Volume of distribution at steady state in Beagle dog at 1 mg/kg administered by intravenous infusion for 1 hr; assay type: ADME, organism-based, Canis lupus familiaris; design: dose 1 mg/kg, route intravenous; conditions: in vivo, read-out: Vdss
Cytochrome P450 2C9 = Cytochrome P450 2C9 (Homo sapiens, UniProt P11712); assay: Inhibition of human CYP2C9; assay type: ADME
Procedure, shortened: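 Inhibition of metabolism of fluorometric substrates (Cypex protocol); IC50 values are the mean of three experiments ± standard deviation.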

[6] = Ratio of drug level in brain to blood in complete Freund's adjuvant-induced rat inflammatory pain model at 1 mg/kg, po administered after 23 hrs of adjuvant challenge measured after 1 hr; assay type: ADME, organism-based; design: dose 1 mg/kg, route oral; conditions: brain and blood
Procedure, shortened: (§2)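 Rat CFA inflammatory pain model: oral dosing at 1, 3 or 10 mg/kg 23 h after intraplantar adjuvant; blood and brain sampled 1 h post-dose from the same animal; Br:Bl ratio is the mean from three animals.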

[7] = Drug level in rat blood at 0.5 mg/kg/hr administered by infusion for 1 hrs; assay type: ADME, organism-based; conditions: intravenous, read-out: Drug uptake
Procedure, shortened: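 Rat given a 1 h infusion; blood and brain concentrations measured.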

Rattus norvegicus = assay: […] activity against complete Freund's adjuvant induced inflammatory pain in po dosed rat assessed as reversal of hypersensitivity post-adjuvant challenge after 1 hr; assay type: functional
Procedure, shortened: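 Rats given adjuvant by intraplantar injection; oral dosing at 1, 3 and 10 mg/kg 23 h later. Hypersensitivity assessed by weight-bearing 1 h post-dose. ED50 derived across doses.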

[8] = Intrinsic clearance in cynomolgus monkey hepatocytes measured per gram of liver at 0.15 to 0.2 X 10^6 cells/ml cell density; assay type: ADME, cell-based, Macaca fascicularis, Hepatocyte; procedure, shortened: as §1
[9] = Drug level in brain of complete Freund's adjuvant-induced rat inflammatory pain model at 1 mg/kg, po administered after 23 hrs of adjuvant challenge measured after 1 hr; assay type: ADME, organism-based; design: dose 1 mg/kg, route oral; conditions: read-out: Drug uptake
Procedure, shortened: (§3)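 CFA rat study: oral doses of 1, 3 or 10 mg/kg given 23 h after intraplantar adjuvant, samples 1 h post-dose. Blood values are the mean from seven animals. Brain values are the mean from three animals.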

[10] = Oral bioavailability in Sprague-Dawley rat at 3 mg/kg; assay type: ADME, organism-based; conditions: in vivo
Procedure, shortened: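 Single oral dose of 3 mg/kg in 1% (w/v) methylcellulose vehicle. Rats were male Sprague-Dawley; dogs were beagle. Bioavailability (Fpo) determined.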

Hepatocyte [11] = assay: Intrinsic clearance in human hepatocytes measured per gram of liver at 0.15 to 0.2 X 10^6 cells/ml cell density; assay type: ADME, cell-based; procedure, shortened: as §1
[12] = Half life in Beagle dog at 1 mg/kg administered by intravenous infusion for 1 hr; assay type: ADME, organism-based, Canis lupus familiaris; design: dose 1 mg/kg, route intravenous; conditions: in vivo
Procedure, shortened: (§4)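 Intravenous administration as a 1 h infusion of a 1 mg/kg dose. Rats were male Sprague-Dawley; dogs were beagle; monkeys were cynomolgus. Blood clearance, Vss and half-life determined.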

[13] = Drug level in blood of complete Freund's adjuvant induced rat inflammatory pain model at 10 mg/kg, bid measured after 1 hr on day 5; assay type: ADME, organism-based; design: dose 10 mg/kg; conditions: read-out: Drug uptake
Procedure, shortened: (§5)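 Satellite group dosed at 10 mg/kg b.i.d. for 5 days; blood sampled 1 h post-dose on day 1 and on day 5.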

[14] = Clearance in Sprague-Dawley rat blood at 1 mg/kg administered by intravenous infusion for 1 hr; assay type: ADME, organism-based; design: dose 1 mg/kg, route intravenous; procedure, shortened: as §4
[15] = Ratio of drug level in brain to blood of mouse at 0.5 mg/kg/hr administered by infusion for 12 hrs; conditions: brain and blood, intravenous
[16] = Ratio of drug level in brain to blood of Landrace pig at 0.5 mg/kg/hr administered by infusion for 1 hrs; conditions: brain and blood, intravenous
[17] = Volume of distribution at steady state in Sprague-Dawley rat at 1 mg/kg administered by intravenous infusion for 1 hr; assay type: ADME, organism-based; design: dose 1 mg/kg, route intravenous; conditions: in vivo, read-out: Vdss
[18] = Drug level in blood of complete Freund's adjuvant induced rat inflammatory pain model at 10 mg/kg, bid measured after 1 hr on day 1; assay type: ADME, organism-based; design: dose 10 mg/kg; conditions: read-out: Drug uptake; procedure, shortened: as §5
[19] = biological target: T1, Prostaglandin E2 receptor EP1 subtype (Homo sapiens, UniProt P34995); assay: Displacement of [3H]PGE2 from human EP1 receptor expressed in CHO cells; assay type: cell-based
T1 sequence (P34995 whole entry): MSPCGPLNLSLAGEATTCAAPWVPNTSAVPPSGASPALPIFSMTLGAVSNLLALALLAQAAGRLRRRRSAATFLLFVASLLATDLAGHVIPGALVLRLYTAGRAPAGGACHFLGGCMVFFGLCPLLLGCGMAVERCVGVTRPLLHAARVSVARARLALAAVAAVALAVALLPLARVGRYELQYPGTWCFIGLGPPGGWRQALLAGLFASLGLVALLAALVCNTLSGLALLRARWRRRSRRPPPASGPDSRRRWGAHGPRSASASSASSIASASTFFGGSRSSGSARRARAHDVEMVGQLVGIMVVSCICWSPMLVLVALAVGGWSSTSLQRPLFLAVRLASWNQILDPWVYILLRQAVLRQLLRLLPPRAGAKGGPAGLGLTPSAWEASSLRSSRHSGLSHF
Procedure, shortened: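 Radioligand binding with [3H]-PGE2 in CHO cells overexpressing human EP1 receptor. Values are the mean of at least three experiments with standard deviations.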

[20] = Drug level in Landrace pig brain at 0.5 mg/kg/hr administered by infusion for 1 hrs; assay type: ADME, organism-based, Sus scrofa; conditions: intravenous, read-out: Drug uptake
Procedure, shortened: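 Landrace pig given a 1 h infusion; blood and brain concentrations measured in a single animal.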

[21] = Drug level in brain of complete Freund's adjuvant-induced rat inflammatory pain model at 3 mg/kg, po administered after 23 hrs of adjuvant challenge measured after 1 hr; assay type: ADME, organism-based; design: dose 3 mg/kg, route oral; conditions: read-out: Drug uptake; procedure, shortened: as §3
[22] = Ratio of drug level in brain to blood in complete Freund's adjuvant-induced rat inflammatory pain model at 10 mg/kg, po administered after 23 hrs of adjuvant challenge measured after 1 hr; assay type: ADME, organism-based; design: dose 10 mg/kg, route oral; conditions: brain and blood; procedure, shortened: as §2
[23] = Half life in Sprague-Dawley rat at 1 mg/kg administered by intravenous infusion for 1 hr; assay type: ADME, organism-based; design: dose 1 mg/kg, route intravenous; conditions: in vivo; procedure, shortened: as §4
[24] = Intrinsic clearance in cynomolgus monkey hepatocytes measured per gram of liver at 0.54 to 0.7 X 10^6 cells/ml cell density; assay type: ADME, cell-based, Macaca fascicularis, Hepatocyte; procedure, shortened: as §1
[25] = biological target: Prostaglandin G/H synthase 1 (Homo sapiens, UniProt P23219); assay: Inhibition of COX1
[26] = Drug level in brain of complete Freund's adjuvant-induced rat inflammatory pain model at 10 mg/kg, po administered after 23 hrs of adjuvant challenge measured after 1 hr; assay type: ADME, organism-based; design: dose 10 mg/kg, route oral; conditions: brain, read-out: Drug uptake; procedure, shortened: as §3
Prostacyclin receptor = Prostacyclin receptor (Homo sapiens, UniProt P43119); assay: Inhibition of IP receptor
[27] = biological target: T1, Prostaglandin E2 receptor EP1 subtype; assay: Antagonist activity at human recombinant EP1 receptor expressed in CHO cells assessed as inhibition of PGE2-mediated intracellular calcium mobilization by FLIPR method; assay type: functional, cell-based
Procedure, shortened: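 CHO cells recombinantly overexpressing human EP1 receptor; antagonism measured as block of PGE2-mediated intracellular Ca2+ mobilization. Values are the mean of at least three experiments with standard deviations.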

Chain of Prostacyclin receptor (P43119 whole entry): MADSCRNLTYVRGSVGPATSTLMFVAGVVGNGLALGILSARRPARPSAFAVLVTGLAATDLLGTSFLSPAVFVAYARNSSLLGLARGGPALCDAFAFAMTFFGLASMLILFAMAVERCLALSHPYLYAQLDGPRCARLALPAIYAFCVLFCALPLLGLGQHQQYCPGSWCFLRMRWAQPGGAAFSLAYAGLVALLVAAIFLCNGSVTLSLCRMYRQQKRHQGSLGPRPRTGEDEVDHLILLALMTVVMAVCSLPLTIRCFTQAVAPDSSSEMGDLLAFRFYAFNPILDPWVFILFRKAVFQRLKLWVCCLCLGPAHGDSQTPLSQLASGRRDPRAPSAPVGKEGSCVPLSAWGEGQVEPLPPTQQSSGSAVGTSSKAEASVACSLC
Chain of Cytochrome P450 2C9 (P11712 whole entry): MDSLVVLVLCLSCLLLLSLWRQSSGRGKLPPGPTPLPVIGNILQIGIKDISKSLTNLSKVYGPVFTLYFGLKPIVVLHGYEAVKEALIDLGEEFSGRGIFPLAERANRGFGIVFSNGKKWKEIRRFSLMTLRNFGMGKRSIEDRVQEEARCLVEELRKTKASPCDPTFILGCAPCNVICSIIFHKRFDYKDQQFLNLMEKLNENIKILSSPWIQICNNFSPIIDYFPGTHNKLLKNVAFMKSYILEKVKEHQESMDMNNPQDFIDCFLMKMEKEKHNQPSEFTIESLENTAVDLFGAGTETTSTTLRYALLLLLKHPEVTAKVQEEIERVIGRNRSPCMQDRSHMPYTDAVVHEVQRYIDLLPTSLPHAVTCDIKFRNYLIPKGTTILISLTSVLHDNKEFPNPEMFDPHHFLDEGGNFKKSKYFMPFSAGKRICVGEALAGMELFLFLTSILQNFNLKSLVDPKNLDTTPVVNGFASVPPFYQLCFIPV
Chain of Prostaglandin F2-alpha receptor (P43088 whole entry): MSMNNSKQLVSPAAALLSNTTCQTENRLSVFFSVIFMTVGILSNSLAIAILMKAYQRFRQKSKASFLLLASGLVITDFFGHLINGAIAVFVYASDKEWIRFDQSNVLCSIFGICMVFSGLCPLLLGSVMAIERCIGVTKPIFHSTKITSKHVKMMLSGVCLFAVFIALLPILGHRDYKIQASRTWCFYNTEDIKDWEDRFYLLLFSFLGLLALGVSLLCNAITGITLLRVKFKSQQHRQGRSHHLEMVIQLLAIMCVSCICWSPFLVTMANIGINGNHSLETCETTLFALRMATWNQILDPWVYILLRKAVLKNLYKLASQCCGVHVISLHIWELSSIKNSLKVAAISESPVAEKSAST
Chain of Prostaglandin G/H synthase 1 (P23219 whole entry): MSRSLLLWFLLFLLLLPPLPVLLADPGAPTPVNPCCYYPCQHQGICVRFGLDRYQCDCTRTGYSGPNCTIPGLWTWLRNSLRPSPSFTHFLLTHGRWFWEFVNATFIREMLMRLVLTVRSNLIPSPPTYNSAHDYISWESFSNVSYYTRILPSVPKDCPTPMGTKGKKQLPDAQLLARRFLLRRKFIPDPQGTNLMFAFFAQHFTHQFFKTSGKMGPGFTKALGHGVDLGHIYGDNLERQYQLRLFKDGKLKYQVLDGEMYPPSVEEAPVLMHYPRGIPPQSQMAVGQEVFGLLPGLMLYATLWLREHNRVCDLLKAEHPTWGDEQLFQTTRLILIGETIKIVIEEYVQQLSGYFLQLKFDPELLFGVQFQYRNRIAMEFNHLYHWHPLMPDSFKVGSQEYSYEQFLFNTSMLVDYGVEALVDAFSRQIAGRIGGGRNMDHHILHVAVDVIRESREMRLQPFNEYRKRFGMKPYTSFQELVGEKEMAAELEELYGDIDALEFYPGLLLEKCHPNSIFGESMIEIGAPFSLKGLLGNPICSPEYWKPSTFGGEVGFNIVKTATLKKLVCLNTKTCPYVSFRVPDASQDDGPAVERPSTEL

Vd [1]: 0.6 L/kg
clearance (Hepatocyte [2]): 2.1 mL/min/g
IC50 [3]: > 10 µM
Kp at 1 h [4]: 0.41
Vd [5]: 0.6 L/kg
IC50 (Cytochrome P450 2C9): 8 µM
Kp at 1 h [6]: 0.37
concentration at 1 h [7]: 1800 nM
CL [8]: 4.8 mL/min/g
concentration at 1 h [9]: 60 nM
bioavailability [10]: 94%
CL (Hepatocyte [11]): 3.7 mL/min/g
half-life [12]: 1.1 h
concentration at 1 h [13]: 2610 nM
clearance [14]: 19 mL/min/kg
Kp at 12 h [15]: 0.28
Kp at 1 h [16]: 0.27
Vd [17]: 2.1 L/kg
concentration at 1 h [18]: 2390 nM
IC50 [19]: 0.0126 µM
concentration at 1 h [20]: 627 nM
concentration at 1 h [21]: 175 nM
Kp at 1 h [22]: 0.39
half-life [23]: 2.3 h
CL [24]: 2.7 mL/min/g
IC50 [25]: > 31.6 µM
concentration at 1 h [26]: 501 nM
IC50 (Prostacyclin receptor): > 1 µM
Ki [27]: 0.00794 µM
SMILES: O=C([O-])c1cccc(Cc2cc(Cl)ccc2OCc2ccc(Cl)cc2F)n1.[Na+]
ED50 (Rattus norvegicus): 2.6 mg/kg
